The record followed here is ChEMBL document CHEMBL1250448, “Inhibitor hijacking of Akt activation” (Nat Chem Biol, 2009).

Calls of active or inactive are those of the source. The calls are words filed in the database; no cut-off is given here.

Assay [1] concerns the target cAMP-dependent protein kinase catalytic subunit alpha (Homo sapiens) (UniProt P17612). The experiment in a line: Inhibition of PRKACA (PKA) at 1 uM in presence of 10 uM ATP by Select Screen kinase assay relative to untreated control.
In assay [2] the target is Glycogen synthase kinase-3 alpha (Homo sapiens) (UniProt P49840). Description: Inhibition of GSK3A at 1 uM in presence of 10 uM ATP by Select Screen kinase assay relative to untreated control. The method in brief: (§1)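 Part of a 220-kinase panel of purified kinases, each tested with compound at 1 μM. Percent inhibition was measured in the Invitrogen SelectScreen profiling assay.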

Assay [3] has as its target cGMP-dependent protein kinase 1 (Homo sapiens) (UniProt Q13976). The experiment in a line: Inhibition of PRKG1 at 1 uM in presence of 10 uM ATP by Select Screen kinase assay relative to untreated control.
Assay [4] concerns the target Serine/threonine-protein kinase MARK1 (Homo sapiens) (UniProt Q9P0L2). The experiment in a line: Inhibition of MARK1 at 1 uM in presence of 10 uM ATP by Select Screen kinase assay relative to untreated control.
For assay [5], the target named is Serine/threonine-protein kinase 4 (Homo sapiens) (UniProt Q13043). Description: Inhibition of STK4 at 1 uM in presence of 10 uM ATP by Select Screen kinase assay relative to untreated control. The gist of the method:
(§2)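 Commercial SelectScreen profiling panel of 220 purified kinases. Each kinase was tested at a single inhibitor concentration of 1 μM, and activity was expressed as percent inhibition.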

Assay [6] concerns Tyrosine-protein kinase ABL1 (Homo sapiens), P00519 [Y253F]. The experiment in a line: Inhibition of ABL1 Y253F mutant at 1 uM in presence of 10 uM ATP by Select Screen kinase assay relative to untreated control. The method in brief: (§3)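 Single-point screen at 1 μM against a panel of 220 purified kinases, run by Invitrogen staff as a SelectScreen profiling service. Read-out is percent inhibition of kinase activity.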

For assay [7], the target named is Dual specificity tyrosine-phosphorylation-regulated kinase 1B (Homo sapiens) (UniProt Q9Y463). The experiment in a line: Inhibition of DYRK1B at 1 uM in presence of 10 uM ATP by Select Screen kinase assay relative to untreated control. The gist of the method: as §1
The target of assay [8] is Calcium/calmodulin-dependent protein kinase type II subunit delta (Homo sapiens) (UniProt Q13557). The experiment in a line: Inhibition of CAMK2D at 1 uM in presence of 10 uM ATP by Select Screen kinase assay relative to untreated control. The method in brief: as §3
Assay [9] deals with Dual specificity tyrosine-phosphorylation-regulated kinase 3 (Homo sapiens) (UniProt O43781). Description: Inhibition of DYRK3 at 1 uM in presence of 10 uM ATP by Select Screen kinase assay relative to untreated control. The gist of the method:
as §1

Assay [10] has as its target Dual specificity protein kinase CLK2 (Homo sapiens) (UniProt P49760). Description: Inhibition of CLK2 at 1 uM in presence of 10 uM ATP by Select Screen kinase assay relative to untreated control. The method in brief: as §1
Assay [11] concerns the target Serine/threonine-protein kinase N1 (Homo sapiens) (UniProt Q16512). The experiment in a line: Inhibition of PKN1 at 1 uM in presence of 10 uM ATP by Select Screen kinase assay relative to untreated control. The method in brief: (§4)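 Profiling panel of 220 purified kinases (SelectScreen), each compound tested at 1 μM. Read-out is percent inhibition of kinase activity.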

Assay [12] deals with Rho-associated protein kinase 1 (Homo sapiens) (UniProt Q13464). The experiment in a line: Inhibition of ROCK1 at 1 uM in presence of 10 uM ATP by Select Screen kinase assay relative to untreated control.
Assay [13] addresses Ribosomal protein S6 kinase alpha-6 (Homo sapiens) (UniProt Q9UK32). The experiment in a line: Inhibition of RPS6KA6 at 1 uM in presence of 10 uM ATP by Select Screen kinase assay relative to untreated control. The gist of the method: as §2
Assay [14] has as its target Rho-associated protein kinase 2 (Homo sapiens) (UniProt O75116). Description: Inhibition of ROCK2 at 1 uM in presence of 10 uM ATP by Select Screen kinase assay relative to untreated control. The gist of the method:
as §4

Assay [15] has as its target 3-phosphoinositide-dependent protein kinase 1 (Homo sapiens) (UniProt O15530). The experiment in a line: Inhibition of PDK1 at 1 uM in presence of 10 uM ATP by Select Screen kinase assay relative to untreated control. The gist of the method: as §2
The target in assay [16] is Ribosomal protein S6 kinase beta-1 (Homo sapiens, UniProt P23443). The experiment in a line: Inhibition of RPS6KB1 at 1 uM in presence of 10 uM ATP by Select Screen kinase assay relative to untreated control.
Assay [17] deals with Dual specificity protein kinase CLK3 (Homo sapiens) (UniProt P49761). The experiment in a line: Inhibition of CLK3 at 1 uM in presence of 100 uM ATP by Select Screen kinase assay relative to untreated control. The method in brief:
as §1

The target in assay [18] is Muscle, skeletal receptor tyrosine-protein kinase (Homo sapiens) (UniProt O15146). The experiment in a line: Inhibition of MUSK at 1 uM in presence of 100 uM ATP by Select Screen kinase assay relative to untreated control.
Assay [19] concerns the target Dual specificity tyrosine-phosphorylation-regulated kinase 4 (Homo sapiens) (UniProt Q9NR20). Description: Inhibition of DYRK4 at 1 uM in presence of 10 uM ATP by Select Screen kinase assay relative to untreated control. The gist of the method: as §4
Assay [20] concerns the target cGMP-dependent protein kinase 2 (Homo sapiens) (UniProt Q13237). The experiment in a line: Inhibition of PRKG2 at 1 uM in presence of 10 uM ATP by Select Screen kinase assay relative to untreated control.
Assay [21] deals with Protein kinase C epsilon type (Homo sapiens) (UniProt Q02156). The experiment in a line: Inhibition of PKCE at 1 uM in presence of 10 uM ATP by Select Screen kinase assay relative to untreated control.
In assay [22] the target is Misshapen-like kinase 1 (Homo sapiens) (UniProt Q8N4C8). Description: Inhibition of MINK1 at 1 uM in presence of 10 uM ATP by Select Screen kinase assay relative to untreated control.
Assay [23] deals with Platelet-derived growth factor receptor beta (Homo sapiens) (UniProt P09619). Description: Inhibition of PDGFRbeta at 1 uM in presence of 100 uM ATP by Select Screen kinase assay relative to untreated control.
Sequence of Platelet-derived growth factor receptor beta (Homo sapiens) (P09619 whole entry): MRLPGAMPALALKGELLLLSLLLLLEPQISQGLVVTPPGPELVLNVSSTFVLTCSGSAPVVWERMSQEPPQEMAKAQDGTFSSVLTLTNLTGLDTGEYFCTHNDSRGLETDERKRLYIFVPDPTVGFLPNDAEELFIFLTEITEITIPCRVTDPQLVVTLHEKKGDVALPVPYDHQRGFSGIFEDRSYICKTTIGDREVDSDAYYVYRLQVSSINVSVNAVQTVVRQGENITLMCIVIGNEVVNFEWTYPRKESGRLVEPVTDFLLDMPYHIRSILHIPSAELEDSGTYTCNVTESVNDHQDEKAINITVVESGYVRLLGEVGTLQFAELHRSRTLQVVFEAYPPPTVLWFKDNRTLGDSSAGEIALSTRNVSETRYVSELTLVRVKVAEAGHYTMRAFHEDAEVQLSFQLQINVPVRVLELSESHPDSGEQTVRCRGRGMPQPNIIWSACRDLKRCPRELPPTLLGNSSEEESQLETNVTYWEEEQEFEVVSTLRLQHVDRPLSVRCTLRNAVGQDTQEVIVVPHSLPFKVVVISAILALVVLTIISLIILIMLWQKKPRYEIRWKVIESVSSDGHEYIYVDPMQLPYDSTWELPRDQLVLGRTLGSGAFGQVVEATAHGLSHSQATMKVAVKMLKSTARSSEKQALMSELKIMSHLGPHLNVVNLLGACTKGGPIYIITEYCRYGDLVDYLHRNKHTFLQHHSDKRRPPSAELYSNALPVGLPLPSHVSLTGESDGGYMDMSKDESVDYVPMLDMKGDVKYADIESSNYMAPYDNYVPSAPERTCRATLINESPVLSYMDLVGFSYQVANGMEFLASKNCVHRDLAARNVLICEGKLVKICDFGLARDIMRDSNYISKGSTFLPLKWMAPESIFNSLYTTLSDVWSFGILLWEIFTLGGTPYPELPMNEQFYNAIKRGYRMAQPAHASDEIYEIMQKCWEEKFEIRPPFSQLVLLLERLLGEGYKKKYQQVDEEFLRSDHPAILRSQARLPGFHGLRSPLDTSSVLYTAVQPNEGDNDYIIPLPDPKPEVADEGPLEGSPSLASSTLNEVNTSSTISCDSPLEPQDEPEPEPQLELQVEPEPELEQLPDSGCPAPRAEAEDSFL
Assay [24] deals with T1, RAC-alpha serine/threonine-protein kinase (Homo sapiens, UniProt P31749). Description: Induction of AKT1 Ser473 phosphorylation expressed in IGF1-stimulated HEK293 cells treated 20 mins before IGF1 stimulation by immunoblotting. The assay is classed as cell-based. The method in brief:
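HEK293 cells (not transfected), serum-starved overnight, then given inhibitor for 20 min before 50 ng/ml IGF-1 for a further 10 min. Cells detached in ice-cold Ca/Mg-free PBS with 0.04% EDTA and lysed in Tris pH 7.5 Triton buffer with protease/phosphatase inhibitors. Lysates cleared at 14000 g, protein equalised by Bradford, and pThr308, pSer473 and GSK3β pSer9 read by immunoblot with ECL.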

The target of assay [25] is T1, RAC-alpha serine/threonine-protein kinase. Description: Inhibition of wild type AKT1 expressed in HEK293 cells assessed as reduction of IGF1-induced GSK3-beta Ser9 phosphorylation treated 20 mins before IGF1 stimulation by immunoblotting. It is filed as cell-based. The gist of the method:
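Untransfected HEK293 cells carrying endogenous Akt were serum-starved overnight. They were treated with compound for 20 min, then stimulated with 50 ng/ml IGF-1 for 10 min. DMSO stocks were diluted 1:1000. Lysates in Tris pH 7.5/Triton buffer with phosphatase inhibitors were immunoblotted for GSK3β Ser9 and Akt Thr308/Ser473 phosphorylation, read by ECL.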

T1 sequence (P31749 whole entry): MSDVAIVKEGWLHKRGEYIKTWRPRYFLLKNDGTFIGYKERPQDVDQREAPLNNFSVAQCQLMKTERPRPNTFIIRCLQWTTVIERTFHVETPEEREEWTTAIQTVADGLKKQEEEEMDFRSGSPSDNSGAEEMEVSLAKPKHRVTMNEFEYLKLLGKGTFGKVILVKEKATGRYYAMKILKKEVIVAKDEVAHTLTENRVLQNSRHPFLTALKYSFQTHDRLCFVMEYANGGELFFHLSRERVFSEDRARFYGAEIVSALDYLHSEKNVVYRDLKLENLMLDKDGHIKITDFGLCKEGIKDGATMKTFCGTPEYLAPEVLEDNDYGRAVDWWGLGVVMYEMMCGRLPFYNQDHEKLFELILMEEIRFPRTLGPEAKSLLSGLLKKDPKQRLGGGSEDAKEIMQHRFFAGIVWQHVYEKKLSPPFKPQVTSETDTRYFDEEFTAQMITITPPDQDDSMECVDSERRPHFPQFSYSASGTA
Sequence of 3-phosphoinositide-dependent protein kinase 1 (Homo sapiens) (O15530 whole entry): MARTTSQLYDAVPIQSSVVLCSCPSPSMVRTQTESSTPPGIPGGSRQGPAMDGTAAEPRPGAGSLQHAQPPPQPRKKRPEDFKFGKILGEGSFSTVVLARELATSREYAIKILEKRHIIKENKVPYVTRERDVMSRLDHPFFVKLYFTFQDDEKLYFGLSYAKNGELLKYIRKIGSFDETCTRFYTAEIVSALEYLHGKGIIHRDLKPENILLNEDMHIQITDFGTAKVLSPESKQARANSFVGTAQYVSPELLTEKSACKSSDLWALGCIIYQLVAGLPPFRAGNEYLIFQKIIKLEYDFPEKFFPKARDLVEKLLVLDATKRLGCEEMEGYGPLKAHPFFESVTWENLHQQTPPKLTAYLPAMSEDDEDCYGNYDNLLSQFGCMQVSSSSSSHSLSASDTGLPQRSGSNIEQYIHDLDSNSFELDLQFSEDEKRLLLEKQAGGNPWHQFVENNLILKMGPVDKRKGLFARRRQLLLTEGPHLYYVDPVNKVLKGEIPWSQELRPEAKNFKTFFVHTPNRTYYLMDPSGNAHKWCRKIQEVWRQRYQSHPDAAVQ
Sequence of Serine/threonine-protein kinase N1 (Homo sapiens) (Q16512 2-942 limits assumed): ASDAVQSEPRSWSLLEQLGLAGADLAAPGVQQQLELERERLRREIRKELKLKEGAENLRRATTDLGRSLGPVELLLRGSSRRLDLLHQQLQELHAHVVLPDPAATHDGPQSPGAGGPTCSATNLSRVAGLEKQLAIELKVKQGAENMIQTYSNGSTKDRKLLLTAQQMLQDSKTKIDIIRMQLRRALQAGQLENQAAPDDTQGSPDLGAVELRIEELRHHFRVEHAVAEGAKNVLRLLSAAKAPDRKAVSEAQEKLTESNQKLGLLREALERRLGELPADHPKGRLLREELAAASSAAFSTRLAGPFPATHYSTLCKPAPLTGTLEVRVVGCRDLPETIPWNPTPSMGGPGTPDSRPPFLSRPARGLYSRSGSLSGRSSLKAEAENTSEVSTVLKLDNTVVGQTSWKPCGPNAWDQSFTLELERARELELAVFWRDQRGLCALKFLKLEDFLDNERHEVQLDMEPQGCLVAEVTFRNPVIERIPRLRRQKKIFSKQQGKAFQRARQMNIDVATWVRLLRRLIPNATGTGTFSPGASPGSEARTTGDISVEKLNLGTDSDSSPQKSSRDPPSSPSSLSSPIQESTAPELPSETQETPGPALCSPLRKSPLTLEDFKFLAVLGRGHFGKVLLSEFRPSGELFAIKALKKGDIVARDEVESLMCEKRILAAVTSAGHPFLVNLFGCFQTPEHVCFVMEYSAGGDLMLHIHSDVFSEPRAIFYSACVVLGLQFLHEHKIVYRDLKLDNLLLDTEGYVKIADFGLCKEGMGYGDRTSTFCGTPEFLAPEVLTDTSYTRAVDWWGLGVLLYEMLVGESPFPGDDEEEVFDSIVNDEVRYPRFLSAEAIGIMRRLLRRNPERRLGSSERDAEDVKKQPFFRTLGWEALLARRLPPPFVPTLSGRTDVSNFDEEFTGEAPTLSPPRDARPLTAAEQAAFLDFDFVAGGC
Sequence of Dual specificity tyrosine-phosphorylation-regulated kinase 3 (Homo sapiens) (O43781 whole entry): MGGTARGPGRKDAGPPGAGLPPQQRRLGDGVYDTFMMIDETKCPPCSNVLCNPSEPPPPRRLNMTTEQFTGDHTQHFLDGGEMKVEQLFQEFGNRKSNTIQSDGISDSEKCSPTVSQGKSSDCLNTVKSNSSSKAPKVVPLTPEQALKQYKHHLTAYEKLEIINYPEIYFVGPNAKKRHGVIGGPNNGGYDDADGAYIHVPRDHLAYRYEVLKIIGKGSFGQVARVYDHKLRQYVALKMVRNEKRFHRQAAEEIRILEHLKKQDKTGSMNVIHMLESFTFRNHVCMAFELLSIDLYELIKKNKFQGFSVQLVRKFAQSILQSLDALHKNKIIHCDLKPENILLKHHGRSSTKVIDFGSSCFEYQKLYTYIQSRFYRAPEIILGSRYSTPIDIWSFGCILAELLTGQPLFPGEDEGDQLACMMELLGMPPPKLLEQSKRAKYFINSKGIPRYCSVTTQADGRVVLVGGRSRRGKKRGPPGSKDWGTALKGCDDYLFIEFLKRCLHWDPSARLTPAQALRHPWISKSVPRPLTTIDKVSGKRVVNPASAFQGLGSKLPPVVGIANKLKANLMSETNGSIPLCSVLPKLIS
Sequence of Serine/threonine-protein kinase 4 (Homo sapiens) (Q13043 whole entry): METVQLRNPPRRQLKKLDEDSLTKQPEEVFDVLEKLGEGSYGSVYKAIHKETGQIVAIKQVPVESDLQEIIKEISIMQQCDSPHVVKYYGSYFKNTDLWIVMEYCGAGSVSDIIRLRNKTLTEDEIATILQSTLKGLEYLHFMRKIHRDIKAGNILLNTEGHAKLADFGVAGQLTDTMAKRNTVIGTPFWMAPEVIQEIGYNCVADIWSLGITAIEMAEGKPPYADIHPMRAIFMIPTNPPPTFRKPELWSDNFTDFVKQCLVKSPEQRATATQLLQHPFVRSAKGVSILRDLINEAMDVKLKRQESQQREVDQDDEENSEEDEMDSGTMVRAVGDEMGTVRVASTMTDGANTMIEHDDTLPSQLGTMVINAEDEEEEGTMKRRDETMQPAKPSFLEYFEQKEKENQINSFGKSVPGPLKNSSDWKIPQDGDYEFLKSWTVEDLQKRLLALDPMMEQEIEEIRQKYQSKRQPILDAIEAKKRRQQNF
Sequence of Dual specificity protein kinase CLK3 (Homo sapiens) (P49761 whole entry, looked up): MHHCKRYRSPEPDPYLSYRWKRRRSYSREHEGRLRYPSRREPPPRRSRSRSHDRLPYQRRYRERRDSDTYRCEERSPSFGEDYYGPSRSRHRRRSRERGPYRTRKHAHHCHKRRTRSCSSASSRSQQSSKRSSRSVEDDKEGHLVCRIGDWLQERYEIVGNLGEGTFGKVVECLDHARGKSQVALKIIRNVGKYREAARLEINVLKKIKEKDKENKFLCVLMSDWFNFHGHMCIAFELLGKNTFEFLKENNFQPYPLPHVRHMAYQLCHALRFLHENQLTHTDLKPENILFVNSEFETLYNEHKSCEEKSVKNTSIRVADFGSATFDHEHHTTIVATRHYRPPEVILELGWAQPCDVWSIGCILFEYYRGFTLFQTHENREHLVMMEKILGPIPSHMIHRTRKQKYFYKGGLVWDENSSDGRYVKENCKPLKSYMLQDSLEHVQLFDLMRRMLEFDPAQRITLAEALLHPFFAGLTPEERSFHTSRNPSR

As to `O=C(NCCCNc1nc(Nc2cccc(NC(=O)N3CCCC3)c2)ncc1I)c1cccs1`, the inhibition in [1] came to 28%; in assay [2], 69%; in assay [3] it was 22%; in [4], 95%; in assay [5], 36%; in assay [6] it was 36%. For the same compound, the inhibition in [7] amounted to 26%; in assay [8] it was 85%; in assay [9], 50%; in assay [10], 70%; in assay [11], 84%; in assay [12], 48%. The inhibition in assay [13] turned out to be 58%; in [14], 72%; in [15], 89%; in assay [16], 29%; in [17], 8%; in assay [18], 76%. The inhibition in [19] was 2%; in assay [20], 29%; in assay [21], 47%; in assay [22], 38%; in [23], 84%.
Regarding `COc1ccccc1N1CCN(c2ncnc3[nH]nc(Br)c23)CC1`, the inhibition in [1] came to 48%; in [2] it was 80%; in assay [3], 52%; in [4], 23%; in assay [5], 19%; in [6] it was 12%. The inhibition is 43% in [7]; 11% in assay [8]; 69% in assay [9]; 85% in assay [10]; 18% in assay [11]; -2% in [12]. Further, the inhibition in assay [13] stood at 28%; in assay [14], 2%; in assay [15], 12%; in assay [16], 80%; in assay [17] it was 32%; in [18], 19%. In addition, the inhibition was determined as 3% in [19]; 92% in assay [20]; 13% in [21]; 71% in assay [22]; 2% in assay [23].
Turning to `CCCc1cc(-c2cncc(OC[C@@H](N)Cc3c[nH]c4ccccc34)c2)cc2c(C)n[nH]c12`, the result in assay [24] was inactive. In assay [25], the inhibition result was “inactive”.
For `Cc1n[nH]c2ccc(-c3cncc(OC[C@@H](N)Cc4c[nH]c5ccccc45)c3)cc12`, the result in [24] was Active. In addition, the inhibition entry in [25] was “Active”.
